Key:
[1] = test system: Rattus norvegicus; assay: Distribution of the radio labelled compound in cerebellum of rat brain after intravenous administration in presence of RTI-113 after 60 min; assay type: ADME, organism-based; conditions: in vivo, 1 h
Outline: (§1)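 Male Sprague–Dawley rats (200–250 g), ketamine/xylazine anesthesia, tail-vein cannula. Blocker (4 mg/kg) or nothing given 15 min before iv [123I]ZIET in 10% ethanol/saline. Killed 60 min post-tracer.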

[2] = test system: Rattus norvegicus; assay: Distribution of the radio labelled compound in frontal cortex of rat brain after intravenous administration in presence of citalopram after 60 min; assay type: ADME, organism-based; conditions: in vivo, 1 h
Outline: (§2)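 Male Sprague–Dawley rats (200–250 g) under ketamine/xylazine anaesthesia with tail-vein cannulas. Blocker or none given 15 min before ~20 μCi [123I] tracer iv in 0.2 mL 10% ethanol/saline; blocker dose 4 mg/kg.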

[3] = test system: Rattus norvegicus; assay: Distribution of the radio labelled compound in hippocampus of rat brain after intravenous administration in absence of blocker after 60 min; assay type: ADME, organism-based; conditions: in vivo, 1 h; outline: as §2
[4] = test system: Rattus norvegicus; assay: Distribution in occipital cortex of rat brain after intravenous administration by using [123I]ZIET after 120 min; assay type: ADME, organism-based; conditions: in vivo, 2 h
Outline: (§3)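 Male Sprague–Dawley rats (200–250 g), fed ad libitum, given ~20 μCi radiotracer iv via tail-vein cannula in 0.2 mL 10% ethanol/saline under ketamine/xylazine im anesthesia. Killed at 5, 30, 60 or 120 min (n = 5; n = 4 at 120 min). Brain regions dissected, weighed, gamma-counted with dose standards, decay-corrected; mean %ID/g ± SE.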

[5] = test system: Rattus norvegicus; assay: Distribution in occipital cortex of rat brain after intravenous administration by using [123I]ZIET after 5 min; assay type: ADME, organism-based; conditions: in vivo; outline: as §3
[6] = test system: Rattus norvegicus; assay: Distribution in striatum of rat brain after intravenous administration by using [123I]-ZIET after 5 min; assay type: ADME, organism-based; conditions: in vivo; outline: as §3
[7] = test system: Rattus norvegicus; assay: Distribution in thyroid of rat brain after intravenous administration by using [123I]ZIET after 120 min; assay type: ADME, organism-based, Thyroid gland; conditions: in vivo, 2 h; outline: as §3
[8] = test system: Rattus norvegicus; assay: Distribution in thyroid of rat brain after intravenous administration by using [123I]ZIET after 30 min; assay type: ADME, organism-based, Thyroid gland; conditions: in vivo, 0.5 h; outline: as §3
[9] = test system: Rattus norvegicus; assay: Distribution in thyroid of rat brain after intravenous administration by using [123I]ZIET after 5 min; assay type: ADME, organism-based, Thyroid gland; conditions: in vivo; outline: as §3
[10] = test system: Rattus norvegicus; assay: Distribution of the radio labelled compound in blood of rat brain after intravenous administration in absence of blocker after 60 min; assay type: ADME, organism-based; conditions: in vivo, 1 h; outline: as §1
[11] = test system: Rattus norvegicus; assay: Distribution of the radio labelled compound in blood of rat brain after intravenous administration in presence of reboxetine after 60 min; assay type: ADME, organism-based; conditions: in vivo, 1 h; outline: as §1
[12] = test system: Rattus norvegicus; assay: Distribution of the radio labelled compound in brainstem of rat brain after intravenous administration in absence of blocker after 60 min; assay type: ADME, organism-based; conditions: in vivo, 1 h; outline: as §1
[13] = test system: Rattus norvegicus; assay: Distribution of the radio labelled compound in brainstem of rat brain after intravenous administration in presence of citalopram after 60 min; assay type: ADME, organism-based; conditions: in vivo, 1 h; outline: as §1
[14] = test system: Rattus norvegicus; assay: Distribution in hippocampus of rat brain after intravenous administration by using [123I]ZIET after 60 min; assay type: ADME, organism-based; conditions: in vivo, 1 h; outline: as §3
[15] = test system: Rattus norvegicus; assay: Distribution in hypothalamus of rat brain after intravenous administration by using [123I]ZIET after 120 min; assay type: ADME, organism-based; conditions: in vivo, 2 h; outline: as §3
[16] = test system: Rattus norvegicus; assay: Distribution in hypothalamus of rat brain after intravenous administration by using [123I]ZIET after 30 min; assay type: ADME, organism-based; conditions: in vivo, 0.5 h; outline: as §3
[17] = test system: Rattus norvegicus; assay: Distribution of the radio labelled compound in rest of rat brain after intravenous administration in presence of reboxetine after 60 min; assay type: ADME, organism-based; conditions: in vivo, 1 h; outline: as §2
[18] = test system: Rattus norvegicus; assay: Distribution of the radio labelled compound in striatum of rat brain after intravenous administration in absence of blocker after 60 min; assay type: ADME, organism-based; conditions: in vivo, 1 h; outline: as §2
[19] = test system: Rattus norvegicus; assay: Distribution of the radio labelled compound in striatum of rat brain after intravenous administration in presence of citalopram after 60 min; assay type: ADME, organism-based; conditions: in vivo, 1 h; outline: as §2
[20] = test system: Rattus norvegicus; assay: Distribution of the radio labelled compound in striatum of rat brain after intravenous administration in presence of reboxetine after 60 min; assay type: ADME, organism-based; conditions: in vivo, 1 h; outline: as §2
[21] = test system: Rattus norvegicus; assay: Distribution of the radio labelled compound in thyroid of rat brain after intravenous administration in absence of blocker after 60 min; assay type: ADME, organism-based, Thyroid gland; conditions: in vivo, 1 h; outline: as §2
[22] = test system: Rattus norvegicus; assay: Distribution of the radio labelled compound in thyroid of rat brain after intravenous administration in presence of RTI-113 after 60 min; assay type: ADME, organism-based, Thyroid gland; conditions: in vivo, 1 h; outline: as §2
[23] = test system: Rattus norvegicus; assay: Distribution of the radio labelled compound in thyroid of rat brain after intravenous administration in presence of reboxetine after 60 min; assay type: ADME, organism-based, Thyroid gland; conditions: in vivo, 1 h; outline: as §2
[24] = test system: Rattus norvegicus; assay: Distribution of the radio labelled compound in hypothalamus of rat brain after intravenous administration in absence of blocker after 60 min; assay type: ADME, organism-based; conditions: in vivo, 1 h; outline: as §2
[25] = test system: Rattus norvegicus; assay: Distribution in blood of rat brain after intravenous administration by using [123I]ZIET after 120 min; assay type: ADME, organism-based; conditions: in vivo, 2 h; outline: as §3
[26] = test system: Rattus norvegicus; assay: Distribution in blood of rat brain after intravenous administration by using [123I]ZIET after 5 min; assay type: ADME, organism-based; conditions: in vivo; outline: as §3
[27] = test system: Rattus norvegicus; assay: Distribution in brainstem of rat brain after intravenous administration by using [123I]ZIET after 120 min; assay type: ADME, organism-based; conditions: in vivo, 2 h; outline: as §3
[28] = test system: Rattus norvegicus; assay: Distribution in frontal cortex of rat brain after intravenous administration by using [123I]ZIET after 5 min; assay type: ADME, organism-based; conditions: in vivo; outline: as §3
[29] = test system: Rattus norvegicus; assay: Distribution in frontal cortex of rat brain after intravenous administration by using [123I]ZIET after 60 min; assay type: ADME, organism-based; conditions: in vivo, 1 h; outline: as §3
[30] = test system: Rattus norvegicus; assay: Distribution of the radio labelled compound in hypothalamus of rat brain after intravenous administration in presence of citalopram after 60 min; assay type: ADME, organism-based; conditions: in vivo, 1 h; outline: as §2
[31] = test system: Rattus norvegicus; assay: Distribution of the radio labelled compound in occipital cortex of rat brain after intravenous administration in presence of citalopram after 60 min; assay type: ADME, organism-based; conditions: in vivo, 1 h; outline: as §2
[32] = test system: Rattus norvegicus; assay: Distribution of the radio labelled compound in occipital cortex of rat brain after intravenous administration in presence of reboxetine after 60 min; assay type: ADME, organism-based; conditions: in vivo, 1 h; outline: as §2
[33] = Ratio of radioactivity in brainstem of rat brain to that of rat cerebellum after intravenous administration after 30 min; assay type: functional
Outline: (§4)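 Male Sprague–Dawley rats (200–250 g) given ~20 μCi [123I] tracer iv in 0.2 mL 10% ethanol/saline under ketamine/xylazine; killed at 5, 30, 60, 120 min (n = 5; n = 4 at 120 min). Brain regions dissected, gamma counted, decay-corrected to %ID/g; regional uptake divided by cerebellum.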

[34] = Ratio of radioactivity in frontal cortex of rat brain to that of rat cerebellum after intravenous administration after 60 min; assay type: functional; outline: as §4
[35] = Ratio of radioactivity in hippocampus of rat brain to that of rat cerebellum after intravenous administration after 5 min; assay type: functional; outline: as §4
[36] = Ratio of radioactivity in hypothalamus of rat brain to that of rat cerebellum after intravenous administration after 30 min; assay type: functional; outline: as §4
[37] = Ratio of radioactivity in hypothalamus of rat brain to that of rat cerebellum after intravenous administration after 5 min; assay type: functional; outline: as §4
[38] = Ratio of radioactivity in occipital cortex of rat brain to that of rat cerebellum after intravenous administration after 120 min; assay type: functional; outline: as §4
[39] = Ratio of radioactivity in rest of rat brain to that of rat cerebellum after intravenous administration after 120 min; assay type: functional; outline: as §4
[40] = Ratio of radioactivity in rest of rat brain to that of rat cerebellum after intravenous administration after 30 min; assay type: functional; outline: as §4
[41] = Ratio of radioactivity in rest of rat brain to that of rat cerebellum after intravenous administration after 5 min; assay type: functional; outline: as §4
[42] = Ratio of radioactivity in rest of rat brain to that of rat cerebellum after intravenous administration after 60 min; assay type: functional; outline: as §4
[43] = Ratio of radioactivity in striatum of rat brain to that of rat cerebellum after intravenous administration after 120 min; assay type: functional; outline: as §4
[44] = Ratio of radioactivity in hypothalamus of rat brain to that of rat cerebellum after intravenous administration after 120 min; assay type: functional; outline: as §4

Structure (SMILES): COC(=O)C1C(c2ccc(/C=C\[123I])cc2)CC2CCC1N2C (centres undefined)
- Activity [1]: 0.13
- Activity [2]: 0.21
- Activity [3]: 0.4
- Activity [4]: 0.42
- Activity [5]: 0.45
- Activity [6]: 0.39
- Activity [7]: 2.12
- Activity [8]: 0.74
- Activity [9]: 0.08
- Activity [10]: 0.22
- Activity [11]: 0.26
- Activity [12]: 0.33
- Activity [13]: 0.14
- Activity [14]: 0.63
- Activity [15]: 0.6
- Activity [16]: 0.68
- Activity [17]: 0.34
- Activity [18]: 0.42
- Activity [19]: 0.26
- Activity [20]: 0.45
- Activity [21]: 0.54
- Activity [22]: 1.01
- Activity [23]: 1.12
- Activity [24]: 0.42
- Activity [25]: 0.38
- Activity [26]: 0.45
- Activity [27]: 0.41
- Activity [28]: 0.45
- Activity [29]: 0.71
- Activity [30]: 0.2
- Activity [31]: 0.2
- Activity [32]: 0.42
- Ratio [33]: 1.5
- Ratio [34]: 2.6
- Ratio [35]: 1.1
- Ratio [36]: 1.6
- Ratio [37]: 1.1
- Ratio [38]: 3
- Ratio [39]: 2.8
- Ratio [40]: 1.6
- Ratio [41]: 1.1
- Ratio [42]: 2
- Ratio [43]: 3.7
- Ratio [44]: 4.3
